Sampled rows, rich in hits. Any-hit rate of the full collection: about 4%.
iPSC survival up – increases survival of single human iPS cells | hiPSC single-cell survival, ATPlite luminescence; 100% = ROCK inhibitor wells, 0% = DMSO | survival enhancement, % at 20 µM | AID 602274 | actives 0.044% (n = 360,000); in the data active = survival enhancement above about 18%;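 note: cells exposed to compounds for 16 hours before the ATP read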
SENP1 inh – blocks the human SENP1 SUMO protease catalytic domain. actives 0.21% (n = 360,000). recombinant SENP1 catalytic domain, CyPet-SUMO1-YPet FRET cleavage. Q9P0U3. inhibition, % at 10 µM;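 active = inhibition at least 30% at 10 µM, raw YFP signal under a set limit, fluorescence ratio 0.5 to 1.5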;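 note: 0% = enzyme with DMSO and 100% = no enzyme wells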
Target sequence (Q9P0U3 419-644 limits assumed): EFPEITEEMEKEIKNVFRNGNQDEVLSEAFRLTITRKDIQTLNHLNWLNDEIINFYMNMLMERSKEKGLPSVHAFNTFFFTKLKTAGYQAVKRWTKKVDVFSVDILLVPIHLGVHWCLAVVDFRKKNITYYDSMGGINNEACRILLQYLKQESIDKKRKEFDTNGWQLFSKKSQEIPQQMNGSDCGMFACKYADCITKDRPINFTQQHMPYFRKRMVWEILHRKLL
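Compound: 10 µM single point, 0.5% DMSO; Test system: hSENP1 catalytic domain, recombinant; Timing: 50 min reaction at room temperature; Technique: FRET, CFP and YFP emission; Control set: no-enzyme wells low, DMSO-plus-enzyme wells high control.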
FAS TE block – FAS thioesterase (human) inhibition; P49327; recombinant FAS-TE, OMFH fluorogenic substrate, fluorescence endpoint; inhibition, % at 15 µM; actives 0.67% (n = 360,000);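 active = compounds whose normalised, plate-corrected inhibition of enzyme fluorescence in the single-dose primary screen is 50% or more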;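 note: 0% = DMSO with enzyme and 100% = substrate without enzyme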
H9c2 protect – myocardial damage modulation in H9c2 cells; H9c2 cardiomyocytes, H2O2 injury protection, ATPLite, 2 h; protection from H2O2 cell death, % at 20 µM; actives 0.63% (n = 360,000);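 active = compounds giving at least 50% protection of heart cells from peroxide-induced death in the single-dose screen, raw or plate-pattern-corrected value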;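 note: 0% = DMSO wells with peroxide and 100% = DMSO wells without peroxide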
Arrestin-AP2 inh – human beta-arrestin and AP2 interaction inhibition. FITC-arrestin peptide / GST-AP2 beads, flow cytometry; AP2 beta2 appendage carries R879A mutation. inhibition, % at 10 µM. actives 0.31% (n = 340,000). AID 504490;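 active = inhibition above a set limit, near 3 SD of compounds lacking own fluorescence, cut at about 54% in these data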;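 note: plate controls were DMSO wells for no effect and 5 µM unlabelled arrestin peptide for full effect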
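system = GST-tagged AP2 beta2-adaptin appendage (R879A) on 4 µm glutathione beads | reagent = FITC-labelled arrestin peptide probe, 50 nM final | schedule = compound with beads 12 min RT, then probe 1 h RT | signal = HyperCyt-sampled flow cytometry, FL1 channel, ex 488/em 535 nm | read-out = percent response from loss of bead-bound FITC fluorescence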
NR3A LBD binder – modulates the human NR3A ligand-binding domain. NR3A LBD differential scanning fluorimetry, Tm shift; 0% = protein alone, 100% = glycine-bound protein. Tm shift relative to glycine control, % at 25 µM. actives 2.5% (n = 340,000);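 active = melting temperature shift of at least 10% of the positive control shift, at one fixed dose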
An asterisk follows results filed as active; · = no result shown.

SMILES	iPSC survival up	SENP1 inh	FAS TE block	H9c2 protect	Arrestin-AP2 inh	NR3A LBD binder
O=C(O)COc1ccc(NC(=O)c2ccc3c(c2)C(=O)N(Cc2ccccc2)C3=O)cc1	0	1	-18	-3	-7	10*
CCCCN1C(=O)C(CC(=O)NCc2cccc3ccccc23)CC(C(=O)N2CCCCCC2)=C1C (configuration not stated)	0	-1	0	·	·	·
COc1cc2ccccc2cc1C(=O)N/N=C/c1ccc2c(c1)OCO2	0	4	15	6	-4	12*
Cc1ccc(S(=O)(=O)/C(C#N)=C/c2c[nH]c3ccccc23)cc1	1	-87	-46	-19	-5	13*
CC12CCC(=O)N1C(C(=O)N1CCN(c3ccc([N+](=O)[O-])cc3)CC1)CS2 (configuration not stated)	-1	3	-3	14	-7	-2
Cc1cc(C(=O)COc2ccccc2C(N)=O)c(C)n1C	0	-2	-1	52*	8	-1
O=C(O)Cc1cn(-c2ccccc2)nc1-c1ccc(Cl)cc1	0	3	-5	0	1	12*
O=C(CC1CCCC1)NCCS(=O)(=O)N1CCN(c2ccccc2)CC1	-1	0	-3	-2	·	·
C/C(=N\NC(=O)c1cccc(S(=O)(=O)Nc2cccc(Cl)c2)c1)c1cccs1	1	3	10	14	5	14*
Oc1ccccc1-c1nc(NCc2ccco2)c2ccccc2n1	-1	1	24	-11	9	14*
Cc1ccc(C(=O)Nc2cccc(C(=O)NCc3ccccc3)c2)o1	0	2	-7	5	3	-1
Nc1cccc(N2C(=O)c3cccc4c(N)ccc(c34)C2=O)c1	2	-26	-126	16	-6	10*
C/C(=N\NC(=O)CN(c1ccccc1)S(C)(=O)=O)c1ccccc1O	0	-19	3	59*	3	1
COC(=O)[C@]12CCCCC=C1N(Cc1ccco1)C(=O)[C@H](CC(=O)N1CCCCC1)C2	-1	2	-12	·	·	·
CCCCc1ccc(NC(=O)NCc2ccccn2)cc1	0	1	0	-2	-4	-1
COc1cc(OC)nc(Nc2nc(C(N)Cc3ccc(C(F)(F)F)cc3)cs2)n1 (configuration not stated)	-2	0	-26	-12	·	·
CC(=O)Nc1ccc2nc(NC(=O)COc3ccc([N+](=O)[O-])cc3)sc2c1	0	2	-1	4	-4	1
Nn1c(Nc2ccccc2)nc2ccccc21	-2	2	-3	-14	1	-2
O=C(/C=C/c1cccc([N+](=O)[O-])c1)N1CCOCC1	2	3	-8	5	-3	-2
CCN1C(=O)[C@H]2[C@@H](c3ccc(C)cc3)N3C(=O)N(c4cccc(Br)c4)C(=O)[C@@]3(CC(C)C)[C@H]2C1=O	2	-1	32	2	-2	-8
CCOC1=C2CN(S(=O)(=O)c3ccc(Cl)cc3)[C@H](c3ccccc3)C[C@@H]2N(S(=O)(=O)c2ccc(C)cc2)[C@H](c2ccccc2)C1	0	-2	19	-1	·	·
Cc1ccc(Oc2ccc(C(=O)NC3CCSC3=O)cn2)cc1 (configuration not stated)	1	1	-8	1	-1	11*
Cc1ccc(NC(=O)CC2S/C(=N/N=C3/NC(=O)CS3)NC2=O)cc1 (configuration not stated)	-1	1	-5	6	2	1
Cc1ccc(C(=O)NNC(=O)C2CCN(C(=O)OC(C)(C)C)CC2)cc1	1	1	-2	0	25	30*
Cc1cccc(NC(=O)c2cc(-c3ccco3)nc3ccccc23)n1	1	14	-3	61*	3	1
SMILES	iPSC survival up	SENP1 inh	FAS TE block	H9c2 protect	Arrestin-AP2 inh	NR3A LBD binder
CSCCC(C(=O)NC1CCCC1)n1c(C2CC2)nc2ccccc21 (configuration not stated)	·	-5	·	·	·	·
COc1ccc(/C=C/C(=O)Nc2cc(S(=O)(=O)N3CCOCC3)ccc2N2CCCC2)cc1OC	0	3	2	6	41	-1
O=C(O)c1ccc(N=Cc2c(O)ccc3oc4c(c23)CCCC4)cc1	0	6	4	62*	20	-4
COc1ccc2nc(NC(C)=O)sc2c1	-1	2	-4	-7	-1	1
COc1c(C)cc(Br)cc1C(=O)Nc1cccc(-c2nc3ncccc3o2)c1	2	2	16	115*	13	2
Cc1ccc(S(=O)(=O)N(Cc2ccc(F)cc2)Cc2ccco2)cc1	3	1	23	-23	-8	12*
O=C(COc1ccc(/C=N/NC(=O)c2ccncc2)cc1)Nc1cccc([N+](=O)[O-])c1	0	2	6	29	5	16*
CCCNC(=O)C1(C)CCCN(Cc2cc(-c3ccccc3)nn2C)C1 (configuration not stated)	-1	2	-6	-2	·	·
COC(=O)c1ccc(Nc2cc(C)nc(-c3ccccc3O)n2)cc1	-2	-1	2	-1	-2	23*
Cc1ccc(S(=O)(=O)N2CCN(CC(=O)N/N=C\c3ccc(Cl)c([N+](=O)[O-])c3)CC2)cc1	-1	2	15	3	-8	-10
Cc1cccc(S(=O)(=O)Nc2nc3ccccc3nc2Nc2ccc3c(c2)OCO3)c1	0	-7	25	-9	2	21*
O=C(Nc1ccc2oc(=O)ccc2c1)c1ccc(-c2ccccc2[N+](=O)[O-])o1	0	3	2	-9	-8	30*
CCN(CC)c1ccc2cc(-c3nnc(-c4ccncc4)o3)c(=O)oc2c1	-3	-26	-168	65*	3	-3
CN1CCC(N(C)C(=O)CCc2nc3ccccc3c(=O)[nH]2)CC1	1	-15	-8	78*	0	-1
COc1ccc2oc(C(=O)Nc3ccc(N4CCOCC4)cc3)c(C)c2c1	0	-24	8	56*	-9	-10
COc1ccc(N(C)S(=O)(=O)c2cccc(C(=O)Nc3ccc4c(c3)OCCO4)c2)cc1	0	-1	16	20	40	-8
NS(=O)(=O)c1ccc(NC(=S)NCCc2ccccc2)cc1	-1	-1	1	2	9	12*
CC(/C=C1\SC(=O)N(CC(=O)Nc2ccc(O)cc2)C1=O)=C\c1ccccc1	0	0	11	0	-2	10*
Cc1cc(Nc2ccccc2)nc2cc(O)ccc12	0	-112	0	-6	28	-12
Cn1c(=O)c2c(nc(Br)n2Cc2ccc3ccccc3c2)n(C)c1=O	0	2	1	87*	0	-5
O=C(N/N=C/c1ccccn1)c1cc(C2CC2)nc2ccccc12	0	0	0	55*	3	-2
CC(=O)c1ccc(N2CCN(C(=O)CNC(=O)c3ccc(Br)o3)CC2)cc1	4	-1	-7	-1	·	·
Clc1ccc2c(SCC3CO3)c3ccccc3nc2c1 (configuration not stated)	-2	-115	37	-6	5	13*

Assay outcomes deposited in PubChem BioAssay by several laboratories.
